# Measured values taken from ChEMBL document CHEMBL1158358, “Synthesis, antimicrobial and cytotoxic activities of some 5-arylidene-4-thioxo-thiazolidine-2-ones” (Eur J Med Chem, 2009).
# Experiments:
# Type in all cases: functional
# Bacillus subtilis [1] = assay: Antimicrobial activity against Bacillus subtilis UFPEDA 16 at 10 ug/disk after 24 hrs by disk diffusion method; conditions: UFPEDA 16, 24 h, read-out: IZ
# Micrococcus luteus [2] = assay: Antimicrobial activity against Micrococcus luteus UFPEDA 06 at 10 ug/disk after 24 hrs by disk diffusion method; conditions: UFPEDA 06, 24 h, read-out: IZ
# Enterococcus faecalis [3] = assay: Antimicrobial activity against Enterococcus faecalis UFPEDA 138 at 10 ug/disk after 24 hrs by disk diffusion method; conditions: UFPEDA 138, 24 h, read-out: IZ
# Escherichia coli = assay: Antimicrobial activity against Escherichia coli UFPEDA 224 at 10 ug/disk after 24 hrs by disk diffusion method; conditions: UFPEDA 224, 24 h, read-out: IZ
# In short: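 Preliminary screen: 6 mm paper disks bearing the agent placed on agar plates inoculated with a standardized microbial suspension. Negative control was DMSO-only disks. Inhibition zones are means of n = 3; no zone or a mean zone below 7 mm was scored as no sensitivity.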
# Staphylococcus aureus [4] = assay: Antimicrobial activity against Staphylococcus aureus UFPEDA 01 after 20 hrs by twofold serial dilution technique; conditions: UFPEDA 01, 20 h
# In short: (§1)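 Twofold serial dilution MIC in agar plates against Gram-positive strains and multidrug-resistant clinical isolates. Inoculum applied was 10⁵ CFU/plate. Plates with culture medium plus DMSO served as negative control. MIC was read after incubation at 35 °C for 20 h.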
# Bacillus subtilis [5] = assay: Antimicrobial activity against Bacillus subtilis UFPEDA 16 after 20 hrs by twofold serial dilution technique; conditions: UFPEDA 16, 20 h
# In short: (§2)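 MIC was determined by twofold serial dilution. Bacteria were tested in plates at 10⁵ CFU/plate and read after 20 h. C. albicans was tested in tubes at 10³ CFU/tube and read after 48 h. All incubations were at 35 °C. Medium plus DMSO served as the negative control.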
# Micrococcus luteus [6] = assay: Antimicrobial activity against Micrococcus luteus UFPEDA 06 after 20 hrs by twofold serial dilution technique; conditions: UFPEDA 06, 20 h; in short: as §2
# Enterococcus faecalis [7] = assay: Antimicrobial activity against Enterococcus faecalis UFPEDA 138 after 20 hrs by twofold serial dilution technique; conditions: UFPEDA 138, 20 h; in short: as §2
# [8] = tested on: Mycolicibacterium smegmatis; assay: Antimicrobial activity against Mycobacterium smegmatis UFPEDA 71 after 20 hrs by twofold serial dilution technique; conditions: UFPEDA 71, 20 h; in short: as §2
# Staphylococcus aureus [9] = assay: Antimicrobial activity against multidrug-resistant Staphylococcus aureus H.C. 20981 isolate after 20 hrs by twofold serial dilution technique; conditions: H.C. 20981, 20 h; in short: as §1
# Staphylococcus aureus [10] = assay: Antimicrobial activity against multidrug-resistant Staphylococcus aureus H.C. 21141 isolate after 20 hrs by twofold serial dilution technique; conditions: H.C. 21141, 20 h; in short: as §1
# Staphylococcus aureus [11] = assay: Antimicrobial activity against multidrug-resistant Staphylococcus aureus H.C. 21036 isolate after 20 hrs by twofold serial dilution technique; conditions: H.C. 21036, 20 h; in short: as §1
# Staphylococcus aureus [12] = assay: Antimicrobial activity against multidrug-resistant Staphylococcus aureus H.C. 20489 isolate after 20 hrs by twofold serial dilution technique; conditions: H.C. 20489, 20 h; in short: as §1
# Staphylococcus aureus [13] = assay: Antimicrobial activity against multidrug-resistant Staphylococcus aureus H.C. 20794 isolate after 20 hrs by twofold serial dilution technique; conditions: H.C. 20794, 20 h; in short: as §1
# Staphylococcus aureus [14] = assay: Antimicrobial activity against multidrug-resistant Staphylococcus aureus H.C. 20905 isolate after 20 hrs by twofold serial dilution technique; conditions: H.C. 20905, 20 h; in short: as §1
# Enterococcus faecalis [15] = assay: Antimicrobial activity against multidrug-resistant Enterococcus faecalis H.C. 21752 isolate after 20 hrs by twofold serial dilution technique; conditions: H.C. 21752, 20 h; in short: as §1
# Enterococcus faecalis [16] = assay: Antimicrobial activity against multidrug-resistant Enterococcus faecalis H.C. 21944 isolate after 20 hrs by twofold serial dilution technique; conditions: H.C. 21944, 20 h; in short: as §1
# Enterococcus faecalis [17] = assay: Antimicrobial activity against multidrug-resistant Enterococcus faecalis H.C. 24708 isolate after 20 hrs by twofold serial dilution technique; conditions: H.C. 24708, 20 h; in short: as §1
# Enterococcus faecalis [18] = assay: Antimicrobial activity against multidrug-resistant Enterococcus faecalis H.C. 24962 isolate after 20 hrs by twofold serial dilution technique; conditions: H.C. 24962, 20 h; in short: as §1
# Staphylococcus [19] = assay: Antimicrobial activity against coagulase-negative Staphylococcus H.A.M. 278 isolate after 20 hrs by twofold serial dilution technique; conditions: H.A.M. 278, 20 h; in short: as §2
# Staphylococcus [20] = assay: Antimicrobial activity against coagulase-negative Staphylococcus H.A.M. 338 isolate after 20 hrs by twofold serial dilution technique; conditions: H.A.M. 338, 20 h; in short: as §2
# Staphylococcus aureus [21] = assay: Antimicrobial activity against Staphylococcus aureus UFPEDA 01 at 10 ug/disk after 24 hrs by disk diffusion method; conditions: UFPEDA 01, 24 h, read-out: IZ
compound,measurement,setting,value
CC1(C)S[C@@H]2[C@H](NC(=O)[C@H](N)c3ccccc3)C(=O)N2[C@H]1C(=O)O [AMPICILLIN],zone of inhibition at 10 µg/disc,Bacillus subtilis [1],28 mm
same,zone of inhibition at 10 µg/disc,Micrococcus luteus [2],45 mm
same,zone of inhibition at 10 µg/disc,Enterococcus faecalis [3],24 mm
same,zone of inhibition at 10 µg/disc,Escherichia coli,20 mm
same,MIC,Staphylococcus aureus [4],2 µg/mL
same,MIC,Bacillus subtilis [5],2 µg/mL
same,MIC,Micrococcus luteus [6],2 µg/mL
same,MIC,Enterococcus faecalis [7],2 µg/mL
same,MIC,[8],64 µg/mL
same,MIC,Staphylococcus aureus [9],2 µg/mL
same,MIC,Staphylococcus aureus [10],≤ 1 µg/mL
same,MIC,Staphylococcus aureus [11],32 µg/mL
same,MIC,Staphylococcus aureus [12],≤ 1 µg/mL
same,MIC,Staphylococcus aureus [13],2 µg/mL
same,MIC,Staphylococcus aureus [14],64 µg/mL
same,MIC,Enterococcus faecalis [15],2 µg/mL
same,MIC,Enterococcus faecalis [16],≤ 1 µg/mL
same,MIC,Enterococcus faecalis [17],2 µg/mL
same,MIC,Enterococcus faecalis [18],2 µg/mL
same,MIC,Staphylococcus [19],≤ 1 µg/mL
same,MIC,Staphylococcus [20],≤ 1 µg/mL
same,zone of inhibition at 10 µg/disc,Staphylococcus aureus [21],38 mm
